Measured values as given in ChEMBL document CHEMBL4732226, “Discovery of a potent G-protein-coupled receptor 119 agonist for the treatment of type 2 diabetes” (Bioorg Med Chem, 2021).

Legend:
[1] = target: T1, Glucose-dependent insulinotropic receptor (Homo sapiens) (UniProt Q8TDV5); assay: Agonist activity at human GPR119 stably transfected in CHO-K1 cells assessed as increase in cAMP stimulation after 1 hr by enzyme immunoassay relative to AR231453; type: functional, cell-based
T1 sequence (whole entry): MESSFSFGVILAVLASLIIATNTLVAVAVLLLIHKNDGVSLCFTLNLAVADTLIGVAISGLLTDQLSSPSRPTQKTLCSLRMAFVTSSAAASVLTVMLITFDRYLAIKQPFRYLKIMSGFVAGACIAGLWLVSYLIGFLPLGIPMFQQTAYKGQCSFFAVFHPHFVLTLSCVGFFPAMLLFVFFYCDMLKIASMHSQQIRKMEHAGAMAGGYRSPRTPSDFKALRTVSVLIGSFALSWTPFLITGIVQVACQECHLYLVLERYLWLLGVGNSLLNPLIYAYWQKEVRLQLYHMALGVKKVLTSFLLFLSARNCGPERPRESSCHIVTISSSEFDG

[2] = target: T2, Glucose-dependent insulinotropic receptor (Homo sapiens, UniProt Q8TDV5); assay: Agonist activity at human GPR119 stably transfected in CHO-K1 cells assessed as increase in cAMP stimulation after 1 hr by enzyme immunoassay; type: functional, cell-based
T2 sequence (Q8TDV5 whole entry): T1 sequence (whole entry)

Mus musculus = assay: Antidiabetic activity in glucose-stimulated […] mouse assessed as reduction in blood glucose level at 50 mg/kg, po pretreated for 30 mins followed by glucose-stimulation and measured up to 120 mins by OGTT method relative to control; type: functional; set-up: scale not given: the % may be the effect or the level left; conditions: 0.5 h
Summary of the method: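 C57 mice aged 6–8 weeks were grouped by non-fasting glucose and fasted overnight. Single oral dose of 50 mg/kg; 30 min later basal bleed and oral glucose 3 g/kg. Serum glucose taken at 20, 40, 60 and 120 min. Change in glucose AUC calculated.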

[3] = Tmax in Sprague-Dawley rat at 25 mg/kg, po up to 24 hrs; type: ADME, organism-based; conditions: in vivo
Summary of the method: (§1)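 Male SD rats fasted overnight, water ad libitum, fed 4 h after dosing. Single oral gavage of 25 mg/kg as a homogeneous suspension in 0.5% Tween 80 in 0.5% Na-CMC. Blood drawn into Na-heparin tubes at 0.25, 0.5, 1, 2, 4, 6, 8 and 24 h; plasma stored at -70°C. Parameters by non-compartmental analysis, with C0 taken as zero and BLQ samples set to zero.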

[4] = Cmax in Sprague-Dawley rat at 25 mg/kg, po up to 24 hrs; type: ADME, organism-based; set-up: route oral, dose 25 mg/kg, time <=24; conditions: in vivo; summary of the method: as §1
[5] = Half life in Sprague-Dawley rat at 25 mg/kg, po up to 24 hrs; type: ADME, organism-based; conditions: in vivo; summary of the method: as §1
[6] = Elimination rate constant in Sprague-Dawley rat at 25 mg/kg, po up to 24 hrs; type: ADME, organism-based; conditions: in vivo; summary of the method: as §1
[7] = AUC(0 to t) in Sprague-Dawley rat at 25 mg/kg, po up to 24 hrs; type: ADME, organism-based; set-up: route oral, dose 25 mg/kg, time <=24; conditions: in vivo; summary of the method: as §1
[8] = AUC(0 to infinity) in Sprague-Dawley rat at 25 mg/kg, po up to 24 hrs; type: ADME, organism-based; set-up: route oral, dose 25 mg/kg, time <=24; conditions: in vivo; summary of the method: as §1

SMILES	Emax ([1]; filed as agonist) [%]	EC50 ([2]; read-out: EC50) [nM]	other results
CC(C)(C)OC(=O)N1CCC(Oc2cc(Oc3ccc(/C=C4\SC(=O)NC4=O)cc3)ncn2)CC1	122	–	–
COC(=O)N1CCC(Oc2ncnc(Oc3ccc(/C=C4\SC(=O)NC4=O)cc3)c2C)CC1	53.3	1410	–
COC(=O)N1CCC(Oc2ncnc(Oc3cccc(/C=C4\SC(=O)NC4=O)c3)c2C)CC1	–	–	EC50 ([2]; cho-k1): Not Active
Cc1c(Oc2ccc(/C=C3\SC(=O)NC3=O)cc2)ncnc1OC1CCN(C(=O)OC(C)(C)C)CC1	68.8	–	Activity (Mus musculus): 34.6%; Tmax [3]: 2.25 h; Cmax [4]: 835 ng/mL; half-life [5]: 4.37 h; k el at 24 h [6]: 4.44e-05 s⁻¹; AUC(0-t) at 24 h [7]: 8110 ng·h/mL; AUC(0-inf) [8]: 8310 ng·h/mL
COC(=O)N1CCC(Oc2cc(Oc3cccc(/C=C4\SC(=O)NC4=O)c3)ncn2)CC1	–	1870	Emax [1]: 33.7%
CCOC(=O)N1CCC(Oc2cc(Oc3cccc(/C=C4\SC(=O)NC4=O)c3)ncn2)CC1	43.3	819	–
Cc1c(Oc2cccc(/C=C3\SC(=O)NC3=O)c2)ncnc1OC1CCN(C(=O)OCC(C)C)CC1	–	–	EC50 ([2]; cho-k1): Not Active
CCOC(=O)N1CCC(Oc2cc(Oc3ccc(/C=C4\SC(=O)NC4=O)cc3)ncn2)CC1	51.8	790	–
CC(C)c1noc(C2CCN(c3ncnc(Nc4ccc(S(C)(=O)=O)cc4F)c3[N+](=O)[O-])CC2)n1	100	6	–
Cc1c(Oc2ccc(/C=C3\SC(=O)NC3=O)cc2)ncnc1OC1CCN(C(=O)OCc2ccccc2)CC1	43.3	805	–
CCOC(=O)N1CCC(Oc2ncnc(Oc3ccc(/C=C4\SC(=O)NC4=O)cc3)c2C)CC1	141	157	–
COC(=O)N1CCC(Oc2cc(Oc3ccc(/C=C4\SC(=O)NC4=O)cc3)ncn2)CC1	–	–	EC50 ([2]; cho-k1): Not Active
Cc1c(Oc2cccc(/C=C3\SC(=O)NC3=O)c2)ncnc1OC1CCN(C(=O)OCc2ccccc2)CC1	138	106	–
Cc1c(Oc2ccc(/C=C3\SC(=O)NC3=O)cc2)ncnc1OC1CCN(C(=O)OCC(C)C)CC1	70.2	75.1	Activity (Mus musculus): 24%
CC(C)(C)OC(=O)N1CCC(Oc2cc(Oc3cccc(/C=C4\SC(=O)NC4=O)c3)ncn2)CC1	78.3	125	–
O=C1NC(=O)/C(=C/c2ccc(Oc3cc(OC4CCN(C(=O)OCc5ccccc5)CC4)ncn3)cc2)S1	88.3	107	–
CC(C)COC(=O)N1CCC(Oc2cc(Oc3ccc(/C=C4\SC(=O)NC4=O)cc3)ncn2)CC1	51	745	–
CCOC(=O)N1CCC(Oc2ncnc(Oc3cccc(/C=C4\SC(=O)NC4=O)c3)c2C)CC1	–	–	EC50 ([2]; cho-k1): Not Active
O=C1NC(=O)/C(=C/c2cccc(Oc3cc(OC4CCN(C(=O)OCc5ccccc5)CC4)ncn3)c2)S1	98.3	153	–
CC(C)COC(=O)N1CCC(Oc2cc(Oc3cccc(/C=C4\SC(=O)NC4=O)c3)ncn2)CC1	62.4	720	–
